The structures appear in SMILES notation. Active and inactive are the calls of the source. No cut-off for these calls is given here.

The subject of test [1] is Candida albicans. In words: Antifungal activity against Candida albicans SC5314 planktonic monomicrobial biofilms assessed as […] viability after 24 hrs in presence 50% bovine serum by CFU assay. The test is classed as functional, organism-based. An outline of the steps:
(§1)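 C. albicans SC5314 at 10⁶ CFU/ml, alone or with S. aureus (10⁷ CFU/ml) for the mixed biofilm, was seeded in 50% bovine serum in tissue-culture-treated 96-well plates, 37°C, 24 h. Biofilms were PBS-washed thrice and exposed to serial antifungal concentrations diluted in 50% BS from DMSO stocks for 24 h. CFU were counted on ampicillin/erythromycin SDA after sonication. Duplicates, two experiments averaged.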

For test [2], the system named is Candida albicans. In words: Antifungal activity against Candida albicans SC5314 planktonic polymicrobial biofilms grown in presence of Staphylococcus aureus ATCC 29523 assessed as […] viability after 24 hrs in presence 50% bovine serum by CFU assay. The test is classed as functional, organism-based. In a few lines: as §1
Test [3] deals with Candida albicans. Kind of test: Antifungal activity against Candida albicans SC5314 monomicrobial biofilms assessed as fungal viability after 24 hrs by CFU assay in presence of 50% bovine serum. It counts as functional, organism-based. An outline of the steps:
(§2)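 Biofilms were formed in 96-well tissue culture-treated plates in 50% BS with C. albicans (10⁶ CFU/ml) and/or S. aureus (10⁷ CFU/ml) for 24 h at 37°C. They were washed three times in PBS. Vancomycin, Amp B or both were added from DMSO stocks diluted in 50% BS, and biofilms were incubated a further 24 h. Cells were sonicated, tenfold-diluted and counted as CFU on selective agar. Duplicates; averages of two experiments.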

For test [4], the system named is Staphylococcus aureus. In words: Antibacterial activity against 10^7 CFU/ml Staphylococcus aureus ATCC 29523 monomicrobial biofilms assessed as bacterial viability after 24 hrs by CFU assay in presence of 50% bovine serum. The test is classed as functional, organism-based. In a few lines: as §2
For test [5], the system named is Staphylococcus aureus. Kind of test: Antibacterial activity against 10^7 CFU/ml Staphylococcus aureus ATCC 29523 polymicrobial biofilms grown in presence of Candida albicans SC5314 assessed as bacterial viability after 24 hrs in presence of amphotericin B by CFU assay in presence of 50% bovine serum. It counts as functional, organism-based. An outline of the steps:
as §2

The test system of test [6] is Staphylococcus aureus. Kind of test: Antibacterial activity against 10^7 CFU/ml Staphylococcus aureus ATCC 29523 polymicrobial biofilms grown in presence of 10^6 CFU/mL Candida albicans SC5314 assessed as bacterial viability at 800 ug/mL after 24 hrs by Transwell assay. It counts as functional, organism-based. An outline of the steps:
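S. aureus (10⁷ CFU/ml) went in the bottom well and C. albicans (10⁶ CFU/ml) on a 0.4-μm PET Transwell insert, 24 h at 37°C. After PBS washing, vancomycin 800 μg/ml (diluted in 50% BS) went to the bottom well and Amp B to the insert, for 24 h at 37°C. CFU were counted in both compartments, with no-insert controls. Duplicates; averages of two experiments.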

Test [7] relates to Staphylococcus aureus. In words: Antibacterial activity against 10^7 CFU/ml Staphylococcus aureus ATCC 29523 monomicrobial biofilms assessed as bacterial viability after 24 hrs by CFU assay in presence of 50% heat inactivated bovine serum. It counts as functional, organism-based.
Test [8] deals with Candida albicans. Kind of test: Antifungal activity against Candida albicans SC5314 polymicrobial biofilms grown in presence of sStaphylococcus aureus ATCC 29523 assessed as fungal viability after 24 hrs by CFU assay in presence of 50% bovine serum. The test is classed as functional, organism-based. In a few lines: as §2
The test system of test [9] is Staphylococcus aureus. Kind of test: Antibacterial activity against 10^7 CFU/ml Staphylococcus aureus ATCC 29523 polymicrobial biofilms grown in presence of Candida albicans SC5314 assessed as bacterial viability at 1600 ug/mL after 24 hrs in presence 50% bovine serum by CFU assay. It counts as functional, organism-based. In a few lines:
as §2

The test system of test [10] is Staphylococcus aureus. In words: Antibacterial activity against 10^7 CFU/ml Staphylococcus aureus ATCC 29523 polymicrobial biofilms grown in presence of Candida albicans biofilm matrix assessed as reduction in bacterial viability at 1.582 to 1600 ug/mL after 24 hrs in presence 50% bovine serum by CFU assay. It counts as functional, organism-based. An outline of the steps:
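Matrix came from 24-h C. albicans biofilms in 50% BS. It was scraped, sonicated, centrifuged three times at 12,000 × g and treated with Amp B 20 μg/ml. S. aureus (10⁷ CFU/ml) plus matrix in 50% BS was grown in 96-well plates for 24 h at 37°C, washed, then exposed to vancomycin for 24 h. Washed cells were counted as CFU. Duplicates; two independent experiments.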

In test [11] the test system is Staphylococcus aureus. In words: Antibacterial activity against 10^7 CFU/ml Staphylococcus aureus ATCC 29523 monomicrobial biofilms assessed as log reduction in bacterial viability at 800 ug/mL after 24 hrs in presence of amphotericin B by CFU assay in presence of 50% bovine serum. The test is classed as functional. An outline of the steps:
as §2

Test [12] deals with Staphylococcus aureus. In words: Antibacterial activity against Staphylococcus aureus ATCC 29523 […] polymicrobial biofilms grown in presence of Candida albicans SC5314 assessed as bacterial viability after 24 hrs in presence 50% bovine serum by CFU assay. The test is classed as functional, organism-based.
Test [13] has as its system Staphylococcus aureus. Kind of test: Antibacterial activity against 10^7 CFU/ml Staphylococcus aureus ATCC 29523 polymicrobial biofilms grown in presence of Candida albicans SC5314 assessed as log reduction in bacterial viability at 800 ug/mL after 24 hrs in presence of amphotericin B by CFU assay in presence of 50% bovine serum. The test is classed as functional. An outline of the steps: as §2

Take `C[C@@H]1[C@H](O)[C@@H](C)/C=C/C=C/C=C/C=C/C=C/C=C/C=C/[C@H](O[C@@H]2O[C@H](C)[C@@H](O)[C@H](N)[C@@H]2O)C[C@@H]2O[C@](O)(C[C@@H](O)C[C@@H](O)[C@H](O)CC[C@@H](O)C[C@@H](O)CC(=O)O[C@H]1C)C[C@H](O)[C@H]2C(=O)O`: the “growth inhibition (GI)” value in [1] and in test [2] was “Active” each time. In addition, the “growth inhibition (GI)” value in test [3] is “inactive”.

`CN[C@H](CC(C)C)C(=O)N[C@H]1C(=O)N[C@@H](CC(N)=O)C(=O)N[C@H]2C(=O)N[C@H]3C(=O)N[C@H](C(=O)N[C@H](C(=O)O)c4cc(O)cc(O)c4-c4cc3ccc4O)[C@H](O)c3ccc(c(Cl)c3)Oc3cc2cc(c3O[C@@H]2O[C@H](CO)[C@@H](O)[C@H](O)[C@H]2O[C@H]2C[C@](C)(N)[C@H](O)[C@H](C)O2)Oc2ccc(cc2Cl)[C@H]1O` [VANCOMYCIN]: in [4], the “growth inhibition (GI)” value is “Dose-dependent effect”. In addition, the “growth inhibition (GI)” value in test [5], in [6] and in test [12] was “Active” throughout. Also, the “growth inhibition (GI)” value in test [7], in test [8], in test [9], in test [10] and in test [3] was “inactive” throughout. Moreover, the FC in test [11] and in test [13] was 2 throughout.

The record behind these values is ChEMBL document CHEMBL1687742, “Candida albicans and Staphylococcus aureus form polymicrobial biofilms: effects on antimicrobial resistance” (2009).
